Data taken from ChEMBL document CHEMBL4308830, “Design, Synthesis, and Characterization of 4-Undecylpiperidine-2-carboxamides as Positive Allosteric Modulators of the Serotonin (5-HT) 5-HT2C Receptor” (J Med Chem, 2018).
Active and inactive are the calls of the source. The rule behind the calls is not given here.

target: T1, 5-hydroxytryptamine receptor 2C (Homo sapiens) (UniProt P28335); assay: Positive allosteric modulation of human 5-HT2CR expressed in CHO cells assessed as 5-HT-induced intracellular calcium release at 1 nM preincubated for 15 mins followed by 5-HT addition by calcium-4 dye based FLIPR assay (reference value: 100%); format: functional, cell-based; details: not given
T1 sequence (whole entry): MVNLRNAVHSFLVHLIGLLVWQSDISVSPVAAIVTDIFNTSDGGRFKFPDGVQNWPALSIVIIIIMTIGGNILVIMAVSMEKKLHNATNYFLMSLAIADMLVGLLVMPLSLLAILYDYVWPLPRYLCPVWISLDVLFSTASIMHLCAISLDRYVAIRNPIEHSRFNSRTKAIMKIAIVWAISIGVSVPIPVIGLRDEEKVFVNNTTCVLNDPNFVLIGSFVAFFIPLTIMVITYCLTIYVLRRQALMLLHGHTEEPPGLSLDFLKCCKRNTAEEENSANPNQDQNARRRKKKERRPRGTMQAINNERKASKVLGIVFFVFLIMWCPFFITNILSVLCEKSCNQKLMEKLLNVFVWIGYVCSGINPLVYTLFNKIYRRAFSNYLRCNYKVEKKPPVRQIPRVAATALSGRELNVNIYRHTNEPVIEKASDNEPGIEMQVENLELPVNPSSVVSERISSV
Method in brief: (§1)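 CHO cells stably expressing human unedited INI 5-HT2CR were plated, serum-starved 3 h, then loaded with Calcium 4 dye plus 2.5 mM probenecid (60 min 37 °C, then 15 min RT). Compound (1 nM) was added; the read after this addition gave intrinsic agonism. 5-HT (10 pM–10 μM) followed 15 min later. FLIPR-TETRA: 10 s baseline, 1 s reads for 120 s after compound and 360 s after 5-HT. Emax came from 4-parameter fits, ≥3 biological replicates in triplicate.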

Row | Compound | Emax [%]
1 | CCCCCCCCCCC[C@@H]1CCN[C@H](C(=O)NC[C@H](O)CO)C1 | 114
2 | O=C(N[C@H](CO)[C@H](O)c1ccccc1)[C@H]1C[C@@H](C2CCCCC2)CCN1 | 104
3 | CCCCCCCCCCC[C@H]1CCN[C@@H](C(=O)N[C@H](CO)[C@H](O)c2ccccc2)C1 | 93.9
4 | CCCCCCCCCCC[C@@H]1CCN[C@H](C(=O)N[C@H](CO)[C@@H](C)O)C1 | 111
5 | CCCCCCCCCCC[C@@H]1CCN[C@H](C(=O)N[C@@H](CO)C(=O)OC)C1 | 99.6
6 | O=C(N[C@H](CO)[C@H](O)c1ccccc1)[C@@H]1C[C@H](CCC2CCCCC2)CCN1 | 96
7 | CCCCCCCCCCC[C@@H]1CCN[C@H](C(=O)N[C@@H](Cc2cc3ccccc3[nH]2)C(=O)OC)C1 | 102
8 | CCCCCCCCCCC[C@@H]1CCN[C@H](C(=O)NC[C@@H](O)CO)C1 | 106
9 | CC1CCC(CC[C@H]2CCN[C@@H](C(=O)N[C@@H](CO)[C@@H](O)c3ccccc3)C2)CC1 (stereo partly drawn) | 116
10 | O=C(N[C@H](CO)[C@H](O)c1ccccc1)[C@@H]1C[C@H](C2CCCCC2)CCN1 | 105
11 | CCCCCCCCCCC[C@@H]1CCN[C@H](C(=O)N[C@@H](Cc2ccc(O)cc2)C(=O)OC)C1 | 104
12 | CCCCCCCCCCC[C@@H]1CCN[C@H](C(=O)NCCN2CCOCC2)C1 (relative stereo) | 107
13 | CCCCCCCCCCC[C@@H]1CCN[C@H](C(=O)NCCO)C1 (relative stereo) | 108
14 | CCCCCCCCCCC[C@H]1CCN[C@@H](C(=O)N[C@@H](CO)[C@@H](O)c2ccccc2)C1 | 102
15 | CCCCCCCCCCC[C@@H]1CCN[C@H](C(=O)NC(CO)CO)C1 (relative stereo) | 108
16 | CCCCCCCCCCC[C@@H]1CCN[C@H](C(=O)N[C@H](C(=O)OC)[C@H](C)O)C1 | 102
17 | O=C(N[C@H](CO)[C@H](O)c1ccccc1)[C@H]1C[C@@H](CCC2CCCCC2)CCN1 | 89.6
18 | CCCCCCCCCCC[C@@H]1CCN[C@H](C(=O)N[C@H](CO)[C@H](O)c2ccccc2)C1 | 85.1
19 | CC1CCC(CC[C@@H]2CCN[C@H](C(=O)N[C@@H](CO)[C@@H](O)c3ccccc3)C2)CC1 (stereo partly drawn) | 107
20 | CCCCCCCCCCC[C@@H]1CCN[C@H](C(=O)O)C1 (relative stereo) | 109
21 | CCCCCCCCCCC[C@@H]1CCN[C@H](C(=O)N[C@@H](CO)[C@H](C)O)C1 | 112
22 | CCCCCCCCCCC[C@@H]1CCN[C@H](C(=O)NC[C@H](O)CCl)C1 | 114
23 | CCCCCCCCCCC[C@@H]1CCN[C@H](C(=O)N[C@@H](CO)[C@@H](O)c2ccccc2)C1 | 109

target: T1, 5-hydroxytryptamine receptor 2C (Homo sapiens); assay: Intrinsic agonist activity at human 5-HT2CR expressed in CHO cells assessed as induction of intracellular calcium release at 1 nM incubated for 15 mins measured every 1 sec for 120 secs by calcium-4 dye based FLIPR assay; format: functional, cell-based; details: not given; method in brief: as §1

Row | Compound | Activity
24 | CCCCCCCCCCC[C@@H]1CCN[C@H](C(=O)NC[C@H](O)CO)C1 | inactive
25 | O=C(N[C@H](CO)[C@H](O)c1ccccc1)[C@H]1C[C@@H](C2CCCCC2)CCN1 | inactive
26 | CCCCCCCCCCC[C@H]1CCN[C@@H](C(=O)N[C@H](CO)[C@H](O)c2ccccc2)C1 | inactive
27 | CCCCCCCCCCC[C@@H]1CCN[C@H](C(=O)N[C@H](CO)[C@@H](C)O)C1 | inactive
28 | CCCCCCCCCCC[C@@H]1CCN[C@H](C(=O)N[C@@H](CO)C(=O)OC)C1 | inactive
29 | O=C(N[C@H](CO)[C@H](O)c1ccccc1)[C@@H]1C[C@H](CCC2CCCCC2)CCN1 | inactive
30 | CCCCCCCCCCC[C@@H]1CCN[C@H](C(=O)N[C@@H](Cc2cc3ccccc3[nH]2)C(=O)OC)C1 | inactive
31 | CCCCCCCCCCC[C@@H]1CCN[C@H](C(=O)NC[C@@H](O)CO)C1 | inactive
32 | CC1CCC(CC[C@H]2CCN[C@@H](C(=O)N[C@@H](CO)[C@@H](O)c3ccccc3)C2)CC1 (stereo partly drawn) | inactive
33 | O=C(N[C@H](CO)[C@H](O)c1ccccc1)[C@@H]1C[C@H](C2CCCCC2)CCN1 | inactive
34 | CCCCCCCCCCC[C@@H]1CCN[C@H](C(=O)N[C@@H](Cc2ccc(O)cc2)C(=O)OC)C1 | inactive
35 | CCCCCCCCCCC[C@@H]1CCN[C@H](C(=O)NCCN2CCOCC2)C1 (relative stereo) | inactive
36 | CCCCCCCCCCC[C@@H]1CCN[C@H](C(=O)NCCO)C1 (relative stereo) | inactive
37 | CCCCCCCCCCC[C@H]1CCN[C@@H](C(=O)N[C@@H](CO)[C@@H](O)c2ccccc2)C1 | inactive
38 | CCCCCCCCCCC[C@@H]1CCN[C@H](C(=O)NC(CO)CO)C1 (relative stereo) | inactive
39 | CCCCCCCCCCC[C@@H]1CCN[C@H](C(=O)N[C@H](C(=O)OC)[C@H](C)O)C1 | inactive
40 | O=C(N[C@H](CO)[C@H](O)c1ccccc1)[C@H]1C[C@@H](CCC2CCCCC2)CCN1 | inactive
41 | CCCCCCCCCCC[C@@H]1CCN[C@H](C(=O)N[C@H](CO)[C@H](O)c2ccccc2)C1 | inactive
42 | CC1CCC(CC[C@@H]2CCN[C@H](C(=O)N[C@@H](CO)[C@@H](O)c3ccccc3)C2)CC1 (stereo partly drawn) | inactive
43 | CCCCCCCCCCC[C@@H]1CCN[C@H](C(=O)O)C1 (relative stereo) | inactive
44 | CCCCCCCCCCC[C@@H]1CCN[C@H](C(=O)N[C@@H](CO)[C@H](C)O)C1 | inactive
45 | CCCCCCCCCCC[C@@H]1CCN[C@H](C(=O)NC[C@H](O)CCl)C1 | inactive
46 | CCCCCCCCCCC[C@@H]1CCN[C@H](C(=O)N[C@@H](CO)[C@@H](O)c2ccccc2)C1 | inactive

system: CHO; assay: Cytotoxicity against CHO cells at 0.1 to 1000 nM after 1 hrs by LDH release assay; format: cell-based, Cricetulus griseus; details: chinese hamster, 1 µM
Method in brief: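 Lactate dehydrogenase release assay for cytotoxicity, compounds tested at 0.1 nM and 1 μM.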

Row | Compound | Activity
47 | O=C(N[C@H](CO)[C@H](O)c1ccccc1)[C@H]1C[C@@H](C2CCCCC2)CCN1 | Non-Toxic
48 | O=C(N[C@H](CO)[C@H](O)c1ccccc1)[C@@H]1C[C@H](C2CCCCC2)CCN1 | Non-Toxic
49 | CCCCCCCCCCC[C@@H]1CCN[C@H](C(=O)NCCO)C1 (relative stereo) | Non-Toxic
50 | CCCCCCCCCCC[C@@H]1CCN[C@H](C(=O)NC(CO)CO)C1 (relative stereo) | Non-Toxic
51 | O=C(N[C@H](CO)[C@H](O)c1ccccc1)[C@H]1C[C@@H](CCC2CCCCC2)CCN1 | Non-Toxic
52 | CCCCCCCCCCC[C@@H]1CCN[C@H](C(=O)N[C@H](CO)[C@H](O)c2ccccc2)C1 | Non-Toxic
53 | CCCCCCCCCCC[C@@H]1CCN[C@H](C(=O)NC[C@H](O)CCl)C1 | Non-Toxic
